Measurements published in ChEMBL document CHEMBL4513216, “Probing the Open Global Health Chemical Diversity Library for Multistage-Active Starting Points for Next-Generation Antimalarials” (ACS Infect Dis, 2020).

Test: Toxicity liver stage against HepG2, at 10uM
Format: cell-based
Set-up: test concentration 10 uM, cell line HepG2-A16-CD81EGFP
Settings: human, HepG2-A16-CD81EGFP cells; read-out: INHIBITION
Outline: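 Uninfected HepG2-A16-CD81EGFP cells, 3 × 10^3 per well, 1536-well, plated on prespotted compound at 10 μM final, parasite-free screening media added to match infected plates; puromycin 10 μM positive, DMSO 0.5% negative; run in parallel with 48 h PbLuc assay at 37 °C, 5% CO2; viability by CellTiter-Glo luminescence, normalized to controls.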

SMILES | cytotoxicity at 10 µM
CC(C)(CO)Nc1c(NCc2ccccn2)c(=O)c1=O | 0.122%
Cn1cc(C(=O)N2CCCC(Cc3nccs3)C2)cn1 (stereo unspecified) | 3.83%
COCCN1CCC2(CC1)CC(OCC1CC1)c1ccc(C)cc12 (stereo unspecified) | 15.5%
Cc1cc(C(=O)N(C)Cc2cnn(C)c2C)n(C)n1 | 8.19%
CCCS(=O)(=O)Nc1ccc2c(c1)OCC(C)(C)C(=O)N2C | -10.8%
COC[C@@]12CCO[C@@H]1CCN(Cc1sccc1C)C2 | -109%
Cc1noc([C@@H]2C[C@H](NS(=O)(=O)Cc3ccccc3)CN2C)n1 | 4.5%
CN(C)Cc1ccc(C2CCCCN2C(=O)c2cc(C3CC3)n[nH]2)cc1 (stereo unspecified) | -9.09%
CN(C)c1nc2n(c(=O)n1)CCN2C(=O)Nc1ccc(Cl)c(Cl)c1 | 9.76%
O=C(O)CCc1cccc(C2CCCN2Cc2cccc(Cl)c2)n1 (stereo unspecified) | -22.6%
Cc1ccc2c(n1)N(Cc1ccncc1)CCN(S(C)(=O)=O)C2 | -77.2%
CC(C)S(=O)(=O)N1CCC(c2[nH]ncc2S(C)(=O)=O)C1 (stereo unspecified) | -21.5%
O=C(c1ccc[nH]1)N1CC2(CCN(c3nccs3)C2)C1 | 5.68%
O=C(O)CCn1nc(C(F)(F)F)c(Cl)c1C1CC1 | 8.63%
CN(C)Cc1cc(=O)n2c(n1)CN(CC1CCOCC1)CCC2 | 6.37%
CCN1CCN(c2ccc(CNC(=O)c3cnn(C)c3C)cn2)CC1 | -11.1%
Cc1cc(CS(=O)(=O)CC(=O)N2c3ccccc3CC2C)no1 (stereo unspecified) | -0.284%
COCCNc1nc2c(c(NCc3ccncc3)n1)CCNCC2 | -2.18%
Cc1nn(C)c2c(NC3CCCC3)nc(C3CC3)nc12 | -0.801%
Cc1cccc(N2CC[C@H]3[C@H](CO[C@@H]3CN(C)Cc3ccco3)C2)n1 | 13.8%
CC(C)c1noc(C2CCN(S(=O)(=O)c3cccs3)CC2)n1 | 1.47%

SMILES | cytotoxicity at 10 µM
CC(C)OC(=O)CNC(=O)Nc1ccc(-c2nc(C(C)C)no2)cc1 | -5.81%
CCC(=O)NC1CCCN(C(=O)Nc2cccc(COC(C)C)c2)C1 (stereo unspecified) | 7.96%
CSc1ccc(NC(=O)NCC(O)C2CC2)cc1F (stereo unspecified) | 6.32%
COCC1(CNC(=O)[C@@]23CNC[C@@H]2CN(C2CCCC2)C3)CC1 | -11.9%
COc1ccccc1-n1c(O)cc(C)c(C#N)c1=O | 2.74%
Cc1cc(N2CCCCC2)nc(N(CCO)CCO)c1C#N | -7.32%
CCn1cc(CN2CCCN(C(=O)c3sc(C)nc3C)CC2)cn1 | -14.4%
CN1CCC(N(C)CCC(=O)N2CCC(CCc3ccccc3)CC2)C1 (stereo unspecified) | -5.87%
Cn1ccc(C(=O)N2CCCCC2c2cc(CCO)[nH]n2)n1 (stereo unspecified) | -0.01%
O=S(=O)(c1ccccc1)N1CCCC1c1cc[nH]n1 (stereo unspecified) | -6.58%
Cn1ncc2c1NC(=O)CC2c1c(Cl)cccc1Cl (stereo unspecified) | 55.1%
O=C(NCCn1ccnc1)c1cc(Br)c[nH]1 | -5.2%
Cc1ccccc1C(C)N(C)Cc1nc2c(cnn2C)c(=O)[nH]1 (stereo unspecified) | -6.69%
Cc1ccc(-c2nnc(CN3CC(n4cc(C)cn4)C3)o2)cc1 | 2.48%
CCC(C)(NCc1nc(C)c(C)o1)c1nccs1 (stereo unspecified) | -2.05%
CC(C)(C)c1ccc(C2(C(=O)NCCS(C)(=O)=O)CC2)cc1 | 2.91%
Cc1nc(CN(Cc2ccncc2)C2CCN(C)CC2)cs1 | -2.56%
CCc1nnc2n1CC(CNCc1nnc(C(C)(C)C)o1)CC2 (stereo unspecified) | 3.18%
N#Cc1ccc2c(c1)CN(C(=O)c1nc[nH]n1)C2c1cnco1 (stereo unspecified) | -2.6%
COCc1ccc(C(=O)N2CCCN(C(=O)OCC(C)C)CC2)cc1 | 13.4%
Cc1ncsc1CN1CC[C@H]2C[C@H](c3ccncn3)O[C@@H]2C1 | 4.87%

SMILES | cytotoxicity at 10 µM
CC(=O)N1CCN(CCNS(=O)(=O)c2cccc(F)c2)CC1 | 6.99%
Cc1ccc(CN2CC[C@@H](NC(=O)c3cccnc3)[C@H](O)C2)s1 | -2.68%
Cc1cc(C)c(C(=O)N2CCCC(O)(CN3CCCC3)C2)cc1C (stereo unspecified) | 8.4%
Cc1nnc(CN2CCN(Cc3nccn3C)CC2)n1C | -2.4%
CC(=O)c1c(F)cccc1N1CCC(NS(=O)(=O)c2ccccc2)CC1 | 53.4%
Cc1ccc(-c2nnc(C(C)N3CCn4c(C)nnc4C3)o2)cc1 (stereo unspecified) | -7.33%
Cc1c[nH]cc1C(=O)N1CCN(Cc2nc(C(C)C)no2)CC1 | -4.54%
CCC(CO)NC(=O)Nc1cc(F)ccc1Br (stereo unspecified) | 11.9%
Cc1nc(CC(=O)N2CCN(C(C)c3ccccc3F)CC2)cs1 (stereo unspecified) | 2.58%
CCCc1nc(NCCCOCC)c2c(n1)c(C)nn2CC | 21.6%
COCCCC(=O)N(CCC(=O)O)Cc1ccc(F)c(F)c1 | 4.91%
CNC(=O)[C@@]12CCCN(c3ncccn3)[C@@H]1CN(c1ncc(F)cn1)C2 | -1.43%
CCn1nc(C)c2nnn(CC(=O)Nc3ccc(C)c(C)c3)c(=O)c21 | 5.75%
COCCCNc1c(-c2ccc(Cl)cc2)c(=O)c1=O | 39.2%
Cn1c(C(F)(F)F)nn(CCNC(=O)CSCc2ccccc2)c1=O | -24%
COC(=O)c1ccc(Cl)c(NS(=O)(=O)c2cnn(C)c2)c1 | 0.214%
CN(C)CCNc1cc(-c2ncccc2C(F)(F)F)c2cc[nH]c2n1 | 7.2%
Cc1cc(CN2CCN(Cc3cc(C#N)ccc3F)CC2)no1 | 5.78%
COc1ncc(-c2cc(NCCN(C)C)nc3[nH]ccc23)c(OC)n1 | -20.7%
CCN(CC)c1ccc(NS(=O)(=O)c2cccnc2)cn1 | 3.8%
Cc1cccc2c1NC1(CCOCC1)NC2=O | -49.6%

SMILES | cytotoxicity at 10 µM
Cc1ccc(=O)n(CC2(O)CCN(Cc3ccoc3)CC2)n1 | -24.2%
O=C(CN1CCC[C@H]1C(=O)O)NCCOc1cccc(Cl)c1 | -22.6%
Cn1nnc2c1CCN(C(=O)C1CC1)C2COCCN1CCCC1 (stereo unspecified) | 8.33%
CC(=O)NC1CCCN(C(=O)NCc2cccnc2-n2cccn2)C1 (stereo unspecified) | 5.56%
Cc1ccc(N2CCCC(N(C)Cc3c(C)noc3C)C2)nn1 (stereo unspecified) | -14%
c1ccc(COCCN2CCc3[nH]cnc3C2c2ccco2)cc1 (stereo unspecified) | -2.01%
CN(C)C(=O)[C@@H]1CC[C@@H]2[C@@H](CCN2Cc2nccs2)O1 | 1.97%
O=C(NCCc1c[nH]cn1)C1CCCN(C2CCOCC2)C1 (stereo unspecified) | 1.58%
Cc1ncoc1C(=O)N1CCOC(CCCC(C)C)C1 (stereo unspecified) | 8.29%
Cc1cc(-c2cc(S(=O)(=O)N3C[C@H](C4CC4)[C@@H](N)C3)c(C)s2)on1 | 3.37%
Cc1nn(C)c(N(C)C)c1CNCc1ccccc1CN(C)C | -0.553%
CN1N=C(C(=O)N(Cc2ccco2)C2CCCC2)CCC1=O | -144%
Cc1nc(C2CCCN(C(=O)c3sccc3C3CC3)C2)no1 (stereo unspecified) | -3.74%
COC(=O)c1cccc(C(=O)N2CCN(c3cc(Cl)ccc3C)CC2)n1 | 81.2%
CN(Cc1ccco1)[C@@H]1CN(C(=O)c2ccnnc2)C[C@@H]2CCCO[C@@H]21 | -10.5%
c1ccc2nc(CN3CCCC3c3noc(C4CC4)n3)ccc2c1 (stereo unspecified) | -5.48%
CCOC(=O)N1CCN(c2nc(CCN)nc3sc(C)c(C)c23)CC1 | -43.4%
O=C(NC(C(=O)Nc1cc[nH]n1)c1ccccc1)C1CCC1 (stereo unspecified) | -17.5%
